Published values collected from several papers.
Target: Phosphatidylinositol 4,5-bisphosphate 3-kinase catalytic subunit gamma isoform (PIK3CG, Homo sapiens, UniProt P48736)

Compound | observed | technique | concentration | remaining binding
CCCOc1ccc([C@H]2[C@H](C(=O)O)[C@@H](c3ccc4c(c3)OCO4)CN2CC(=O)Nc2c(CC)cccc2CC)cc1 | cell-free assay | competition with immobilised ligand | 1 µM | 68%
COc1cnc(Nc2cccc(S(N)(=O)=O)c2)nc1N1CCN(c2ccccc2)C(=O)C1 | binding | competition with immobilised ligand | 1 µM | 34%
Cc1cnc(Nc2ccc(C(=O)N3CCC(N4CCCC4)CC3)cc2)nc1-c1cc2ccccc2s1 | binding | competition with immobilised ligand | 1 µM | 81%
CN1CCN(c2cnc3c(C4CCN(C(=O)c5ccc(OC(F)(F)F)cc5N)CC4)ncnc3c2)CC1 | cell-free assay | competition with immobilised ligand | 1 µM | 95%
CN(C)c1nccc(-c2cnn3ncccc23)n1 | binding | – | 1 µM | 76%
O=C(c1ccc(Nc2nccc(-c3cc4ccccc4s3)n2)cc1)N1CCC(N2CCCC2)CC1 | binding | competition with immobilised ligand | 1 µM | 27%
Cn1cc(Cl)c2c(Oc3c(F)cc(Nc4cc(Cl)nc(N)n4)cc3F)ccnc21 | cell-free assay | competition with immobilised ligand | 0.1 µM | 82%
COC(=O)Nc1nc2ccc(C(=O)c3ccccc3)cc2[nH]1 | cell-free assay | competition with immobilised ligand | 10 µM | 18%
O=C(O)[C@@H]1[C@@H](Cn2nnc3ccccc3c2=O)CC[C@H]1C(=O)c1ccc(OCCC2CCOCC2)cc1 | cell-free assay | competition with immobilised ligand | 1 µM | 100%
O=C(NCCCN1CCOCC1)c1ccc(Nc2nccc(-c3cc4ccccc4s3)n2)cc1 | binding | competition with immobilised ligand | 1 µM | 20%
O=C(Nc1c[nH]nc1C(=O)NC1CCNCC1)c1cc(F)cc(F)c1 | binding | competition with immobilised ligand | 1 µM | 100%
COCCOc1nc(-c2ccc(Cl)nc2)nc2c1CN(C(=O)c1ncn3ccccc13)CC2 | cell-free assay | competition with immobilised ligand | 0.1 µM | 100%
C[C@@H](c1ccc(-n2cnc3c(N)ncnc32)cc1)N1CCc2nn(C)c(Cc3ccccc3)c2C1=O | binding | competition with immobilised ligand | 0.1 µM | 85%
c1cnn2ncc(-c3ccnc(N4CCC45COC5)n3)c2c1 | binding | – | 1 µM | 74%
C[C@@H](c1cccc(C#N)c1)n1cc(Cl)cc(C(N)=O)c1=N | cell-free assay | competition with immobilised ligand | 1 µM | 100%
CC1CCCN1c1nccc(-c2cnn3ncccc23)n1 (centres unmarked) | binding | – | 1 µM | 100%
CC(C)CC(=O)N1CCc2nc(-c3ccc(Br)cc3)nc(N(C)Cc3ccccc3)c2C1 | cell-free assay | competition with immobilised ligand | 0.1 µM | 100%
C[C@H]1CCN(c2nccc(-c3cnn4ncccc34)n2)C1 | binding | – | 1 µM | 82%
COc1ncc2cc3ccccc3nc2c1C#N | cell-free assay | competition with immobilised ligand | 5 µM | 100%
Cc1cnn2ncc(-c3ccnc(N(C)C)n3)c2c1 | binding | – | 1 µM | 47%
c1cncc(-c2cccc(Nc3nccc(NC4CCCCC4)n3)c2)c1 | binding | competition with immobilised ligand | 10 µM | 69%
C=CC(=O)N1CCC(C(=O)NCC(=O)N2CCN(c3nc(-c4cnc(N)nc4C(F)F)nc(N4CCOCC4)n3)CC2)CC1 | binding | competition with immobilised ligand | 1 µM | 0.1%
N[C@H]1CCN(c2nccc(-c3cnn4ncccc34)n2)C1 | binding | – | 1 µM | 100%
